Results as given in ChEMBL document CHEMBL1122650, “Synthesis and central nervous system properties of 2-[(alkoxycarbonyl)amino]-4(5)-phenyl-2-imidazolines” (J Med Chem, 1984).
Activity calls are given as the source filed them. The rule behind the calls is not given here.

How the values were obtained:
Mus musculus [1] = species on record: Mus musculus; experiment: Evaluated for antagonism of reserpine induced hypothermia; assay type: functional
Procedure, shortened: (§1)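 Male HLa (ICR) BR mice, 18-24 g, in groups of eight; reserpine 5 mg/kg ip given 2 h before oral test compound as aqueous solution. Rectal temperature taken hourly; 1-4-h hypothermia assessed by analysis of variance.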

[2] = HPLC capacity factor (k'); assay type: ADME
Mus musculus [3] = species on record: Mus musculus; experiment: Compound was evaluated for maximal electroshock antagonism (MES) against mice; assay type: functional
Procedure, shortened: (§2)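 Male HLa (ICR) BR mice, groups of eight to ten, dosed ip (aqueous solution) 15 min before transcorneal electroshock (50 mA, 0.2 s). End point: abolition of tonic hind-limb extension; quantal ED50 by Litchfield-Wilcoxon.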

[4] = Lethal dose in mouse, in groups of ten; assay type: toxicity, organism-based; settings: in vivo
Mus musculus [5] = species on record: Mus musculus; experiment: Mouse behavior activity was determined; S-D=Stimulant-Depressant; assay type: functional, organism-based
Procedure, shortened: (§3)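 Male Simonsen (ICR) fBR mice, 18-24 g, groups of three, given 3, 10, 30, 100, 300 or 1000 mg/kg ip as aqueous solution and observed for behavioral profile; deaths followed up to 7 days.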

Mus musculus [6] = species on record: Mus musculus; experiment: Evaluated for antagonism of reserpine induced hypothermia;I= Inactive; assay type: functional, organism-based; procedure, shortened: as §1
Mus musculus [7] = species on record: Mus musculus; experiment: Compound was evaluated for maximal electroshock antagonism (MES) against mice; Inactive; assay type: functional, organism-based; procedure, shortened: as §2
Mus musculus [8] = species on record: Mus musculus; experiment: Mouse behavior activity was determined; Dwk=Depressant Weak; assay type: functional, organism-based; procedure, shortened: as §3
Mus musculus [9] = species on record: Mus musculus; experiment: Righting ability was determined in mice before rapid rolling (unaroused); assay type: functional
Procedure, shortened: (§4)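 Male Simonsen (ICR) fBR mice, 18-24 g, groups of ten, dosed with aqueous compound. Righting ability checked before (unaroused) and after (aroused) rapid rolling in the hand; ED50 by Litchfield-Wilcoxon method.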

Mus musculus [10] = species on record: Mus musculus; experiment: Mouse behavior activity was determined;D= Depressant; assay type: functional, organism-based; procedure, shortened: as §3
Mus musculus [11] = experiment: Evaluated in vivo for reserpine hypothermia after oral administration in mouse. Minimum active dose was reported; Inactive; assay type: functional, organism-based; procedure, shortened: as §1
Mus musculus [12] = species on record: Mus musculus; experiment: Righting ability was determined in mice […] rapid rolling (aroused); assay type: functional; procedure, shortened: as §4

| Compound | Log k' [2] | ED50 (Mus musculus [3]) [mg/kg] | LD50 [4] [mg/kg] | further results |
| --- | --- | --- | --- | --- |
| CCOC(=O)NC1=NC(c2ccc(F)cc2)CN1C (configuration not stated) | 0.48 | 100 | 200 | HYPO (Mus musculus [1]): <0.5 mg/kg; Mouse behavior activity (Mus musculus [5]): Stimulant-Depressant |
| COC(=O)NC1=NC(c2ccc(C(C)C)cc2)CN1 (configuration not stated) | 0.99 | – | 500 | HYPO (Mus musculus [6]): inactive; ED50 (Mus musculus [7]): inactive; Mouse behavior activity (Mus musculus [8]): Depressant - weak |
| CCOc1ccccc1OCC1CNCCO1 (configuration not stated) [VILOXAZINE] | – | 17 | 200 | Mouse behavior activity (Mus musculus [5]): Stimulant-Depressant |
| CCOC(=O)NC1=NC(c2cc(C)ccc2C)CN1 (configuration not stated) | 0.88 | – | – | ED50 (Mus musculus [7]): inactive |
| CCOC(=O)NC1=NCC2c3ccccc3CCN12 (configuration not stated) | – | – | 200 | HYPO (Mus musculus [6]): inactive; Mouse behavior activity (Mus musculus [5]): Stimulant-Depressant |
| COC(=O)NC1=NC(c2ccccc2-c2ccccc2)CN1 (configuration not stated) | 1.06 | – | 200 | HYPO (Mus musculus [1]): >20 mg/kg; Loss of righting reflex (Mus musculus [9]): 70 mg/kg; Mouse behavior activity (Mus musculus [10]): Depressant |
| COC(=O)NC1=NC2c3ccccc3CC2N1 (configuration not stated) | -1.14 | 44 | 700 | HYPO (Mus musculus [6]): inactive; Mouse behavior activity (Mus musculus [8]): Depressant Weak |
| COC(=O)NC1=NCC(c2c(Cl)cccc2Cl)N1C (configuration not stated) | 0.54 | 22 | – | – |
| COC(=O)NC1=NC(c2ccccc2Br)CN1 (configuration not stated) | 0.47 | 62 | – | – |
| COC(=O)NC1=NC(C)(c2ccccc2)CN1 (configuration not stated) | – | – | – | ED50 (Mus musculus [7]): inactive |
| CN1CC(c2c(Cl)cccc2Cl)N=C1N (configuration not stated) | – | – | – | ED50 (Mus musculus [7]): inactive |
| CN1C(N)=NCC1c1cccc(Cl)c1 (configuration not stated) | – | – | – | ED50 (Mus musculus [7]): inactive |
| COC(=O)NC1=NCC2(CCc3ccccc32)N1C (configuration not stated) | 0.48 | – | 300 | ED50 (Mus musculus [7]): inactive; Mouse behavior activity (Mus musculus [8]): Depressant Weak; ED50 (Mus musculus [11]): inactive |
| COC(=O)NC1=NC(c2cc(C)ccc2C)CN1 (configuration not stated) | 0.58 | ~100 | 700 | HYPO (Mus musculus [6]): inactive; Mouse behavior activity (Mus musculus [8]): Depressant - weak |
| COC(=O)NC1=NC(c2cccc(OC)c2)CN1C (configuration not stated) | 0.18 | 128 | 250 | HYPO (Mus musculus [1]): >20 mg/kg; Loss of righting reflex (Mus musculus [9]): 100 mg/kg; Loss of righting reflex (Mus musculus [12]): 144 mg/kg; Mouse behavior activity (Mus musculus [10]): Depressant |
| COC(=O)NC1=NC(c2cc(F)ccc2F)CN1 (configuration not stated) | -0.08 | 49 | > 300 | HYPO (Mus musculus [1]): <0.5 mg/kg; Mouse behavior activity (Mus musculus [8]): Depressant - weak |
| COC(=O)NC1=NCC2c3ccccc3CCN12 (configuration not stated) | – | – | 200 | Mouse behavior activity (Mus musculus [10]): Depressant |

| Compound | Log k' [2] | ED50 (Mus musculus [3]) [mg/kg] | LD50 [4] [mg/kg] | further results |
| --- | --- | --- | --- | --- |
| CC(C)COC(=O)NC1=NC(c2ccccc2)CN1C (configuration not stated) | 1.15 | 70 | 247 | HYPO (Mus musculus [1]): >20 mg/kg; Loss of righting reflex (Mus musculus [9]): 41 mg/kg; Loss of righting reflex (Mus musculus [12]): 76 mg/kg; Mouse behavior activity (Mus musculus [10]): Depressant |
| CC(C)OC(=O)NC1=NC(c2cccc(Cl)c2)CN1 (configuration not stated) | 0.95 | 79 | – | – |
| COC(=O)NC1=NC(c2cc(OC)cc(OC)c2)CN1 (configuration not stated) | 0.1 | – | 300 | HYPO (Mus musculus [6]): inactive; ED50 (Mus musculus [7]): inactive; Mouse behavior activity (Mus musculus [8]): Depressant - weak |
| COC(=O)NC1=NC(c2cccc(C)c2)CN1C (configuration not stated) | 0.49 | 89 | 475 | Loss of righting reflex (Mus musculus [9]): 90 mg/kg; Loss of righting reflex (Mus musculus [12]): 149 mg/kg; Mouse behavior activity (Mus musculus [10]): Depressant |
| COC(=O)NC1=NC(c2cc(Cl)cc(Cl)c2)CN1C (configuration not stated) | – | 44 | – | – |
| CCCOC(=O)NC1=NC(c2ccccc2F)CN1C (configuration not stated) | 0.87 | 23 | – | – |
| COC(=O)NC1=NC(c2cccc(Cl)c2)CN1C (configuration not stated) | 0.53 | 100 | 300 | Loss of righting reflex (Mus musculus [9]): 200 mg/kg; Mouse behavior activity (Mus musculus [10]): Depressant |
| COC(=O)NC1=NC(c2ccccc2F)CN1C (configuration not stated) | 0.14 | 74 | 254 | Mouse behavior activity (Mus musculus [8]): Depressant Weak; ED50 (Mus musculus [11]): inactive |
| COC(=O)NC1=NC(c2ccccc2C)CN1C (configuration not stated) | 0.37 | 68 | 200 | Mouse behavior activity (Mus musculus [10]): Depressant |
| CCN1CC(c2ccccc2)N=C1NC(=O)OC (configuration not stated) | 0.39 | 66 | 117 | Loss of righting reflex (Mus musculus [9]): 84 mg/kg; Mouse behavior activity (Mus musculus [10]): Depressant |
| COC(=O)NC1=NC(c2ccc3c(c2)OCO3)CN1 (configuration not stated) | -0.14 | – | 200 | HYPO (Mus musculus [6]): inactive; ED50 (Mus musculus [7]): inactive |
| COC(=O)NC1=NC(c2ccccc2)CN1Cc1ccccc1 (configuration not stated) | 1.25 | 100 | 200 | HYPO (Mus musculus [6]): inactive; Mouse behavior activity (Mus musculus [8]): Depressant Weak |
| COC(=O)NC1=NCC(c2ccccc2)N1C (configuration not stated) | – | – | 200 | ED50 (Mus musculus [7]): inactive; Mouse behavior activity (Mus musculus [5]): Stimulant-Depressant |
| COC(=O)NC1=NC(Cc2ccccc2)CN1 (configuration not stated) | 0.12 | – | – | – |
| CCOC(=O)NC1=NC(c2cccc(C)c2C)CN1C (configuration not stated) | 1.02 | 70 | 300 | HYPO (Mus musculus [6]): inactive; Loss of righting reflex (Mus musculus [9]): 41 mg/kg; Loss of righting reflex (Mus musculus [12]): 66 mg/kg; Mouse behavior activity (Mus musculus [10]): Depressant |
| COC(=O)NC1=NC(c2c(Cl)cccc2Cl)CN1C (configuration not stated) | – | – | – | HYPO (Mus musculus [1]): <0.5 mg/kg |
| CN(C)CCC=C1c2ccccc2COc2ccccc21 [DOXEPIN] | – | 16 | 50 | Loss of righting reflex (Mus musculus [9]): 40 mg/kg; Loss of righting reflex (Mus musculus [12]): 43 mg/kg; Mouse behavior activity (Mus musculus [10]): Depressant |
